Source: ChEMBL document CHEMBL1833861 (J Med Chem, 2011)
Active and inactive are the calls of the source. The rule behind the calls is not given here.

What was measured:
Mus musculus [1] = assay: Antidepressant activity in BALB/cJ mouse assessed as decrease in immobility time at 10 mg/kg, po after 30 mins by forced swim test; type: functional, organism-based; design: dose 10 mg/kg
Procedure, shortened: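 Male BALB/cJ mice, 8–10 weeks old, dosed by oral gavage with compound in injectable water (10 mL/kg). Sertraline served as positive control. Forced swim begins 30 min after dosing, in a cylinder with 12 cm of 23 ± 1 °C water; total immobility recorded over 6 min. ANOVA followed by Newman-Keuls post hoc test.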

Mus musculus [2] = assay: Antidepressant activity in BALB/cJ mouse assessed as decrease in immobility time at 1 mg/kg, ip after 30 mins by forced swim test; type: functional, organism-based; design: dose 1 mg/kg
Procedure, shortened: (§1)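 Male BALB/cJ mice, 8–10 weeks old; compound in injectable water given ip at 10 mL/kg. Sertraline (10 or 20 mg/kg) served as positive control. 30 min post-dose, each mouse placed in a glass cylinder with 12 cm of 23 ± 1 °C water; immobility (floating) timed over a 6 min trial. n = 10/group; ANOVA with post hoc test.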

Mus musculus [3] = assay: Ex vivo receptor occupancy at beta2 nAChR in BALB/cJ mouse brain at 3 mg/kg, ip after 30 mins; type: functional; conditions: route intraperitoneal
Procedure, shortened: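 Male BALB/cJ mice, 8–10 weeks old, dosed IP at 3 mg/kg (water vehicle, 10 mL/kg); vehicle controls received water. Brains collected 30 min after dosing, matching the forced-swim timing. β2* nAChR occupancy measured ex vivo in thalamus.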

Mus musculus [4] = assay: Antidepressant activity in BALB/cJ mouse assessed as decrease in immobility time at 3 mg/kg, ip after 30 mins by forced swim test; type: functional, organism-based; design: dose 3 mg/kg; procedure, shortened: as §1

Cl.OCCc1cc(-c2cncc(OC[C@@H]3CCN3)c2)on1
Activity (Mus musculus [1]): Active
Activity (Mus musculus [2]): Active
Activity (Mus musculus [3]): 60%
Activity (Mus musculus [4]): Active
